{"data": "Measurements pooled from the literature", "EIF2AK4 S808G C-terminal kinase domain": "eIF-2-alpha kinase GCN2, C-terminal kinase domain (EIF2AK4, Homo sapiens, UniProt Q9P2K8, S808G)", "EIF2AK4 S808G": "eIF-2-alpha kinase GCN2 (EIF2AK4, Homo sapiens, UniProt Q9P2K8, S808G)", "note": "Lines come from different studies, so protocols differ."}
{"SMILES": "O=C(NCCCN1CCOCC1)c1ccc(Nc2nccc(-c3cc4ccccc4s3)n2)cc1", "target": "EIF2AK4 S808G C-terminal kinase domain", "effect on": "binding", "technique": "competition with immobilised ligand", "concentration": "1 µM", "remaining binding [%]": 15}
{"SMILES": "N[C@@H]1CCN(c2nccc(-c3cnn4ncccc34)n2)C1", "target": "EIF2AK4 S808G", "effect on": "binding", "concentration": "1 µM", "remaining binding [%]": 100}
{"SMILES": "CCCCN(CCCC)C(=O)CN1C[C@@H](c2cc(OC)c3c(c2)OCO3)[C@H](C(=O)O)[C@H]1CC(C)(C)CCC", "target": "EIF2AK4 S808G C-terminal kinase domain", "effect on": "cell-free assay", "technique": "competition with immobilised ligand", "concentration": "1 µM", "remaining binding [%]": 100}
{"SMILES": "CN1CCN(c2ccc(Nc3nccc(-c4cccc([N+](=O)[O-])c4)n3)cc2C(F)(F)F)CC1", "target": "EIF2AK4 S808G", "effect on": "binding", "concentration": "10 µM", "remaining binding [%]": 0.2}
{"SMILES": "C[C@@H]1CCN(c2nccc(-c3cnn4ncccc34)n2)C1", "target": "EIF2AK4 S808G", "effect on": "binding", "concentration": "1 µM", "remaining binding [%]": 78}
{"SMILES": "CCN1CCN(Cc2ccc(C(=O)Nc3ccc(C)c(Oc4ccc5c(c4)CC(=O)N5)c3)cc2C(F)(F)F)CC1", "target": "EIF2AK4 S808G C-terminal kinase domain", "effect on": "binding", "technique": "competition with immobilised ligand", "concentration": "1 µM", "remaining binding [%]": 100}
{"SMILES": "O=C(NCC1CCOCC1)c1n[nH]cc1NC(=O)c1c(F)cccc1F", "target": "EIF2AK4 S808G C-terminal kinase domain", "effect on": "binding", "technique": "competition with immobilised ligand", "concentration": "1 µM", "remaining binding [%]": 100}
{"SMILES": "O=C(O)[C@H]1[C@H](Cn2nnc3ccccc3c2=O)CC[C@@H]1C(=O)c1ccc(OCCC2CCOCC2)cc1", "target": "EIF2AK4 S808G C-terminal kinase domain", "effect on": "cell-free assay", "technique": "competition with immobilised ligand", "concentration": "1 µM", "remaining binding [%]": 55}
{"SMILES": "O=C(NCCCN1CCOCC1)c1ccc(Nc2ncc(Cl)c(-c3ccc(Cl)s3)n2)cc1", "target": "EIF2AK4 S808G C-terminal kinase domain", "effect on": "binding", "technique": "competition with immobilised ligand", "concentration": "1 µM", "remaining binding [%]": 0.35}
{"SMILES": "CCC(=N\\O)/C(C)=C/c1ccc(F)cc1", "target": "EIF2AK4 S808G C-terminal kinase domain", "effect on": "cell-free assay", "technique": "competition with immobilised ligand", "concentration": "1 µM", "remaining binding [%]": 70}
{"SMILES": "c1cncc(-c2cccc(Nc3nccc(NC4CCCCC4)n3)c2)c1", "target": "EIF2AK4 S808G C-terminal kinase domain", "effect on": "binding", "technique": "competition with immobilised ligand", "concentration": "10 µM", "remaining binding [%]": 100}
{"SMILES": "CN(CCCC(F)(F)F)c1nccc(-c2cnn3ncccc23)n1", "target": "EIF2AK4 S808G", "effect on": "binding", "concentration": "1 µM", "remaining binding [%]": 99}
{"SMILES": "Cn1nc(C(F)(F)F)cc1-c1cnc(N2CCc3cc(S(=O)(=O)Nc4c(F)cc(Cl)cc4F)cc(N4CCCC4=O)c32)nc1", "target": "EIF2AK4 S808G C-terminal kinase domain", "effect on": "cell-free assay", "technique": "competition with immobilised ligand", "concentration": "1 µM", "remaining binding [%]": 100}
{"SMILES": "CN(C)c1nccc(-c2cnn3ncccc23)n1", "target": "EIF2AK4 S808G", "effect on": "binding", "concentration": "1 µM", "remaining binding [%]": 100}
{"SMILES": "Nc1ncc2c(n1)-c1c([nH]c3ccc(C#CC4CC4)cc13)CCCC2", "target": "EIF2AK4 S808G C-terminal kinase domain", "effect on": "binding", "technique": "competition with immobilised ligand", "concentration": "1 µM", "remaining binding [%]": 89}
{"SMILES": "c1cnn2ncc(-c3ccnc(N4CCC45COC5)n3)c2c1", "target": "EIF2AK4 S808G", "effect on": "binding", "concentration": "1 µM", "remaining binding [%]": 100}
{"SMILES": "C[C@H](NC(=O)c1cnc2n1[C@](C)(Cc1ccc(C#N)cc1)C(=O)N2c1cc(Cl)c(F)c(Cl)c1)C(=O)NC1(c2ccccn2)CC1", "target": "EIF2AK4 S808G C-terminal kinase domain", "effect on": "cell-free assay", "technique": "competition with immobilised ligand", "concentration": "1 µM", "remaining binding [%]": 100}
{"SMILES": "COc1ccnn2ncc(-c3ccnc(N(C)C)n3)c12", "target": "EIF2AK4 S808G", "effect on": "binding", "concentration": "1 µM", "remaining binding [%]": 93}
{"SMILES": "CC(=O)N1CCC(c2ccc(C(=O)NC3=NCCN3)cc2C(F)(F)F)CC1", "target": "EIF2AK4 S808G C-terminal kinase domain", "effect on": "cell-free assay", "technique": "competition with immobilised ligand", "concentration": "1 µM", "remaining binding [%]": 52}
{"SMILES": "COc1cnc(Nc2cccc(S(N)(=O)=O)c2)nc1N1CCN(c2ccccc2)CC1", "target": "EIF2AK4 S808G C-terminal kinase domain", "effect on": "binding", "technique": "competition with immobilised ligand", "concentration": "1 µM", "remaining binding [%]": 95}
{"SMILES": "O=S(=O)(NC1CCC(c2cc(F)ccc2F)(S(=O)(=O)c2ccc(Cl)cc2)CC1)C(F)(F)F (stereo not shown)", "target": "EIF2AK4 S808G C-terminal kinase domain", "effect on": "cell-free assay", "technique": "competition with immobilised ligand", "concentration": "1 µM", "remaining binding [%]": 100}
{"SMILES": "O=C(c1ccc(Nc2ncc(Cl)c(-c3cc4ccccc4s3)n2)cc1)N1CCC(N2CCCC2)CC1", "target": "EIF2AK4 S808G C-terminal kinase domain", "effect on": "binding", "technique": "competition with immobilised ligand", "concentration": "1 µM", "remaining binding [%]": 0}
